From article PMC3756293 (Translational Psychiatry, 2013)
Entries after “also recorded” stand apart in the source; their conditions may differ. Read-outs that look alike come from different tables or passages of the source.

Columns and labels:
[1] = Plasma pharmacokinetics of ABT-384 and metabolites after five daily doses; assay type: in vivo, human
[2] = 1 mg ABT-384 QD for 7 days; cited from earlier work
[3] = CSF pharmacokinetics of ABT-384 and acid metabolite after five daily doses; assay type: in vivo, human; conditions: for CSF levels as percent of the free plasma levels / CSF levels as percent of the total plasma levels: 1-50 mg QD for 5 days; for CSF/free plasma exposure ratio: across the dose range tested (1-50 mg QD)
How it was run: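 Two subjects received 50 mg QD for 5 days. CSF was drawn by catheter before dosing, every 30 min for 8 h, and at 9, 12, 16 and 24 h. Other subjects were sampled hourly during the D4 cortisol infusions plus set post-dose times. Parent and acid metabolite were measured by validated HPLC–MS with D6 stable-label internal standards, injected directly without online solid-phase extraction.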

[4] = target: T1, 11-beta-hydroxysteroid dehydrogenase type 1 (HSD-1) (Homo sapiens, UniProt P28845); assay type: in vivo; conditions: regimens of 1-50 mg ABT-384 QD for 5 days, spot urine
[5] = Safety and tolerability in the clinical study; assay type: in vivo, human
How it was run: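 This open-label, single-site multiple-dose study ran 1–50 mg QD for 5 days. Subjects were confined from Day −1 until at least 48 h after CSF catheter removal, and adverse events were recorded until 30 days after the last dose.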

[6] = target: T1, 11-beta-hydroxysteroid dehydrogenase type 1 (HSD-1); conditions: cited from earlier work
[7] = Preclinical tissue distribution, liver relative to plasma; assay type: in vivo; conditions: rats; data on file
[8] = as above; assay type: in vivo; conditions: monkeys; data on file
[9] = target: T1, 11-beta-hydroxysteroid dehydrogenase type 1 (HSD-1); experiment: Peripheral HSD-1 inhibition: 1-; assay type: in vivo
How it was run: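 Plasma was sampled hourly during two 8 h D4 cortisol infusions on Days 5–6, after 5 days of once-daily dosing. Inhibition = 1 − (plasma D3 cortisol/plasma D4 cortisol), where 1 approximates the steady-state ratio seen in untreated control subjects. Values are given per time point across both infusions (16 time points).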

[10] = target: T1, 11-beta-hydroxysteroid dehydrogenase type 1 (HSD-1); assay type: in vivo
[11] = target: T1, 11-beta-hydroxysteroid dehydrogenase type 1 (HSD-1); assay type: in vivo; remark: listed apart in the source
How it was run: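 During primed continuous D4 cortisol infusions after five daily doses, plasma was collected hourly. Labeled cortisol and cortisone were measured by mass spectrometry, and the plasma D3 cortisol/D3 cortisone ratio served as a measure of total-body HSD-1 activity.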

[12] = target: HSD-1 (Homo sapiens, UniProt P28845); experiment: HSD-1 binding and dissociation kinetics in vitro; conditions: data on file
[13] = daily doses up to 100 mg, healthy volunteers and elderly subjects; cited from earlier work
[14] = 1-50 mg ABT-384 QD for 5 days, healthy men

T1 sequence (P28845 whole entry): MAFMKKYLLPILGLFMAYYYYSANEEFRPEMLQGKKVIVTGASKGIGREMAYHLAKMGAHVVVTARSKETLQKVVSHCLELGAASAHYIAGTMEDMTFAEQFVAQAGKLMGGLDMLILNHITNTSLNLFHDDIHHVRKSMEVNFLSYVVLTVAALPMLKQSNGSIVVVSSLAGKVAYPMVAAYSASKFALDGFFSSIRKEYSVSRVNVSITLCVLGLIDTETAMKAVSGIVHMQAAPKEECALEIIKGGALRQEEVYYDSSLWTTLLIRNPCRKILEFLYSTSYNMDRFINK
HSD-1, sequence (P28845 whole entry): as above

Structure (SMILES): O=C(O)C(O)(c1cccs1)c1cccs1 [Acid Metabolite]
- mean acid metabolite/parent AUC0-24 ratio in plasma ([1]; plasma): < 20%
- mean acid metabolite/parent Cmax ratio in plasma ([1]; plasma): < 10%
- mean metabolite/parent Cmax ratio ([1]; plasma, 1-50 mg QD for 5 days): 6–9%
- mean plasma Cmax [2]: 0.31 ng/mL
- CSF levels as percent of the free plasma levels [3]: 110–150%
- CSF levels as percent of the total plasma levels [3]: 3–4%
- mean acid metabolite/parent AUC0-24 ratio in CSF ([3]; CSF): 70–90%
- mean acid metabolite/parent Cmax ratio in CSF ([3]; CSF): ~40%
- CSF/free plasma exposure ratio [3]: greater than 1

Structure (SMILES): CC(C)(C(=O)NC1C2CC3CC1CC(C(N)=O)(C3)C2)N1CCN(c2ccc(C(F)(F)F)cn2)CC1 (centres unmarked) [ABT-384]
- hepatic HSD-1 inhibition [4]: full hepatic HSD-1 inhibition
- adrenocorticotropic hormone or cortisol values above normal [5, 14]: No subject showed adrenocorticotropic hormone or cortisol values above normal
- changes of clinical laboratory tests, vital signs or electrocardiography parameters [5, 14]: No clinically significant changes
- deaths, serious adverse events, discontinuations due to adverse events [5, 14]: No deaths, other serious adverse events or discontinuations due to adverse events occurred
- tolerability ([5]; regimens of 1-50 mg ABT-384 QD for 5 days): well tolerated
- decrease of ratio of urine cortisol metabolites to cortisone metabolite ([6]; 1-100 mg ABT-384 QD for 7 days, 24-h urine collection): 87–97%
- hepatic HSD-1 inhibition ([6]; regimens from 1 mg daily (1 mg QD for 7 days)): fully inhibited hepatic HSD-1; also recorded: full hepatic HSD-1 inhibition for 24 h
- time to peak levels in the plasma ([1]; after last dose on Day 5, 1-50 mg QD): 1.5 to 3 h
- plasma Cmax at which full peripheral HSD-1 inhibition was observed ([1]; man): ~2 ng/mL
- distribution to the liver relative to the plasma [7]: preferentially distributes to the liver
- distribution to the liver relative to the plasma [8]: preferentially distributes to the liver
- peripheral HSD-1 inhibition ([9]; 1 mg regimen, at 40 h after the last dose): ~86%
- peripheral HSD-1 inhibition ([9]; 1 mg regimen, each of eight time points up to 8 h after the last dose): ~90%
- peripheral HSD-1 inhibition ([9]; 2, 10 and 50 mg QD, each of 16 time points up to 40 h after the last dose): 91–93%
- mean plasma Cmax [2]: 9.41 ng/mL
- CNS HSD-1 inhibition (CNS formation of D3 cortisol) ([10]; 1 mg ABT-384 QD for 5 days): partial but substantial CNS HSD-1 inhibition; also recorded: Reduced CNS D3 cortisol formation
- intrinsic CSF D3 cortisol compared with the level attained in the absence of study drug ([10]; 1 mg regimen, hours 4-8 of each D4 cortisol infusion): approximately two- to three-fold lower
- CNS HSD-1 inhibition (CNS formation of D3 cortisol) ([10]; 2-50 mg ABT-384 QD for 5 days, through 40 h after the last dose): full CNS HSD-1 inhibition; also recorded: essentially complete CNS HSD-1 inhibition; also recorded: Complete blockade of D3 cortisol formation in the CNS
- minimum daily dose to achieve full CNS HSD-1 inhibition ([10]; QD dosing): ≤ 2 mg
- peripheral HSD-1 inhibition ([11]; 1 mg QD, each hour from 33 to 40 h after the last dose): 81–87%
- peripheral HSD-1 inhibition ([11]; ABT-384 1 mg daily, five daily doses, up to 40 h after last dose): ≥ 81%
- peripheral HSD-1 inhibition ([11]; ABT-384 regimens ⩾2 mg daily, five daily doses, up to 40 h after last dose): ≥ 88%
- HSD-1 inhibition predicted from plasma Cmax ([11]; plasma Cmax ~2 ng ml^−1, assuming reversible inhibition, in the absence of preferential tissue distribution): ~60%
- binding to and dissociation from HSD-1 [12]: rapid binding to, and very slow dissociation from; also recorded: rapid binding, slow dissociation kinetics
- tolerability [13]: generally well tolerated
- CSF levels as percent of the free plasma levels [3]: 10–50%
- CSF levels as percent of the total plasma levels [3]: 0.3–1%
- CSF/free plasma exposure ratio [3]: less than 0.5
- time to peak levels in the CSF ([3]; after last dose on Day 5): 2.5 to 5 h
